Data reported in ChEMBL document CHEMBL4257537, “Design, synthesis, and biological evaluation of m-amidophenol derivatives as a new class of antitubercular agents” (Medchemcomm, 2018).
Converted amounts (≈) assume the structure as drawn.

Assays:
Assay type in all cases: functional
[1] = system: Mycobacterium tuberculosis; experiment: Antimycobacterial activity against rifampicin-resistant Mycobacterium tuberculosis isolate R7 after 7 days by microplate alamar blue assay; settings: isolate R7, 168 h
Method in brief: (§1)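 Each well held a 1/100 culture dilution plus 10-point two-fold DMSO dilutions (top 100 µg/mL, final DMSO 2%). INH and RIF were the positive controls. After 7 days at 37 °C, Tween 80 and alamarBlue were added for 16–24 h. MIC was the lowest concentration preventing the blue-to-pink change.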

[2] = system: Mycobacterium tuberculosis; experiment: Antimycobacterial activity against rifampicin-resistant Mycobacterium tuberculosis isolate P90 after 7 days by microplate alamar blue assay; settings: isolate P90, 168 h; method in brief: as §1
[3] = system: Mycobacterium tuberculosis; experiment: Antimycobacterial activity against rifampicin-resistant Mycobacterium tuberculosis isolate P98 after 7 days by microplate alamar blue assay; settings: isolate P98, 168 h; method in brief: as §1
[4] = system: Mycobacterium tuberculosis; experiment: Antimycobacterial activity against rifampicin-resistant Mycobacterium tuberculosis isolate P103 after 7 days by microplate alamar blue assay; settings: isolate P103, 168 h; method in brief: as §1
[5] = system: Mycobacterium tuberculosis; experiment: Antimycobacterial activity against rifampicin-resistant Mycobacterium tuberculosis isolate P91 after 7 days by microplate alamar blue assay; settings: isolate P91, 168 h; method in brief: as §1
[6] = system: Mycobacterium tuberculosis; experiment: Antimycobacterial activity against rifampicin/isoniazid/pyrazinamide-resistant Mycobacterium tuberculosis isolate P71 after 7 days by microplate alamar blue assay; settings: isolate P71, 168 h; method in brief: as §1

| SMILES | MIC [1] [µg/mL] | MIC [2] [µg/mL] | MIC [3] [µg/mL] | MIC [4] [µg/mL] | MIC [5] [µg/mL] | MIC [6] [µg/mL] |
| --- | --- | --- | --- | --- | --- | --- |
| O=C(Nc1cc(O)cc(Cc2ccccc2)c1)C1CCCCC1 | 3.12 (≈ 10.1 µM) | > 100 | > 100 | 0.39 (≈ 1.26 µM) | 0.39 (≈ 1.26 µM) | > 100 |
| O=C(Nc1cc(O)cc(Cc2ccccc2)c1)c1ccccc1 | 0.78 (≈ 2.57 µM) | > 100 | > 100 | 0.39 (≈ 1.29 µM) | 0.39 (≈ 1.29 µM) | > 100 |
